What was measured:
Assay type in all cases: functional
[1] = tested on: HOP-62; test: Growth inhibition of human HOP62 cells assessed as cell growth at 1 M after 48 hrs by sulforhodamine B assay; set-up: scale not given: the % may be the effect or the level left
Summary of the method: (§1)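 NCI 60-cell screen at a single high dose. Cells are grown in RPMI 1640 with 5% FBS and 2 mM L-glutamine, then plated at 5000–40,000 cells/well and held 24 h at 37 °C in 5% CO2 at 100% humidity. Drug is then added and plates are incubated another 48 h, with SRB staining as read-out. Results are given as growth percent (100 = no inhibition, 0 = no net growth, negative = lethality).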

[2] = tested on: HOP-92; test: Growth inhibition of human HOP92 cells assessed as cell growth at 1 M after 48 hrs by sulforhodamine B assay; set-up: scale not given: the % may be the effect or the level left; summary of the method: as §1
[3] = tested on: PC-3; test: Growth inhibition of human PC3 cells assessed as cell growth at 1 M after 48 hrs by sulforhodamine B assay; set-up: scale not given: the % may be the effect or the level left; summary of the method: as §1
[4] = tested on: A498; test: Growth inhibition of human A498 cells assessed as cell growth at 1 M after 48 hrs by sulforhodamine B assay; set-up: scale not given: the % may be the effect or the level left; summary of the method: as §1
[5] = tested on: TK-10; test: Growth inhibition of human TK10 cells assessed as cell growth at 1 M after 48 hrs by sulforhodamine B assay; set-up: scale not given: the % may be the effect or the level left
Summary of the method: (§2)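 NCI 60-cell panel screen, single dose (1.0 M as printed). Cells grown in RPMI 1640 with 5% fetal bovine serum and 2 mM L-glutamine, seeded at 5000–40,000 cells/well, preincubated 24 h at 37 °C in 5% CO2 at 100% humidity, then exposed to compound for 48 h. Sulforhodamine B staining read-out. Result given as growth percent: 100 = no inhibition, 0 = no net growth, negative = lethality.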

[6] = tested on: SF-295; test: Growth inhibition of human SF295 cells assessed as cell growth at 1 M after 48 hrs by sulforhodamine B assay; set-up: scale not given: the % may be the effect or the level left; summary of the method: as §2
[7] = tested on: OVCAR-5; test: Growth inhibition of human OVCAR5 cells assessed as cell growth at 1 M after 48 hrs by sulforhodamine B assay; set-up: scale not given: the % may be the effect or the level left; summary of the method: as §1
[8] = tested on: Candida albicans; test: Antimicrobial activity against Candida albicans at 1 to 5 ug/ml by agar well diffusion method
Summary of the method: (§3)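 Agar well diffusion against bacteria and fungi. Inhibition zone is scored beyond the control: ++ 0.6–1.0 cm, + 0.1–0.5 cm, 0 no inhibition.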

[9] = tested on: T47D; test: Growth inhibition of human T47D cells assessed as cell growth at 1 M after 48 hrs by sulforhodamine B assay; set-up: scale not given: the % may be the effect or the level left; summary of the method: as §2
[10] = tested on: ACHN; test: Growth inhibition of human ACHN cells assessed as cell growth at 1 M after 48 hrs by sulforhodamine B assay; set-up: scale not given: the % may be the effect or the level left; summary of the method: as §1
[11] = tested on: MOLT-4; test: Growth inhibition of human MOLT4 cells assessed as cell growth at 1 M after 48 hrs by sulforhodamine B assay; set-up: scale not given: the % may be the effect or the level left; summary of the method: as §1
[12] = tested on: HT-29; test: Growth inhibition of human HT-29 cells assessed as cell growth at 1 M after 48 hrs by sulforhodamine B assay; set-up: scale not given: the % may be the effect or the level left; summary of the method: as §1
[13] = tested on: DU-145; test: Growth inhibition of human DU145 cells assessed as cell growth at 1 M after 48 hrs by sulforhodamine B assay; set-up: scale not given: the % may be the effect or the level left; summary of the method: as §1
[14] = tested on: HCT-15; test: Growth inhibition of human HCT15 cells assessed as cell growth at 1 M after 48 hrs by sulforhodamine B assay; set-up: scale not given: the % may be the effect or the level left; summary of the method: as §1
[15] = tested on: HL-60(TB); test: Growth inhibition of human HL-60(TB) cells assessed as cell growth at 1 M after 48 hrs by sulforhodamine B assay; set-up: scale not given: the % may be the effect or the level left
Summary of the method: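 NCI 60-cell panel, single-dose screen. Cells grown in RPMI 1640 with 5% fetal bovine serum and 2 mM L-glutamine, seeded at 5000–40,000 cells/well and preincubated 24 h at 37 °C in 5% CO2 before drug. Exposure 48 h, then sulforhodamine B staining. Read-out is growth percent: 100 = no inhibition, 0 = no net growth, negative = lethality.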

[16] = tested on: Penicillium italicum; test: Antimicrobial activity against Penicillium italicum at 1 to 5 ug/ml by agar well diffusion method; summary of the method: as §3
[17] = tested on: OVCAR-3; test: Growth inhibition of human OVCAR3 cells assessed as cell growth at 1 M after 48 hrs by sulforhodamine B assay; set-up: scale not given: the % may be the effect or the level left; summary of the method: as §1
[18] = tested on: MDA-MB-435; test: Growth inhibition of human MDA-MB-435 cells assessed as cell growth at 1 M after 48 hrs by sulforhodamine B assay; set-up: scale not given: the % may be the effect or the level left; summary of the method: as §1
[19] = tested on: SK-MEL-5; test: Growth inhibition of human SK-MEL-5 cells assessed as cell growth at 1 M after 48 hrs by sulforhodamine B assay; set-up: scale not given: the % may be the effect or the level left; summary of the method: as §2
[20] = tested on: Bacillus subtilis; test: Antimicrobial activity against Bacillus subtilis at 1 to 5 ug/ml by agar well diffusion method; summary of the method: as §3
[21] = tested on: BT-549; test: Growth inhibition of human BT549 cells assessed as cell growth at 1 M after 48 hrs by sulforhodamine B assay; set-up: scale not given: the % may be the effect or the level left; summary of the method: as §1
[22] = tested on: SNB-19; test: Growth inhibition of human SNB19 cells assessed as cell growth at 1 M after 48 hrs by sulforhodamine B assay; set-up: scale not given: the % may be the effect or the level left; summary of the method: as §2
[23] = tested on: SF-539; test: Growth inhibition of human SF539 cells assessed as cell growth at 1 M after 48 hrs by sulforhodamine B assay; set-up: scale not given: the % may be the effect or the level left; summary of the method: as §2
[24] = tested on: OVCAR-4; test: Growth inhibition of human OVCAR4 cells assessed as cell growth at 1 M after 48 hrs by sulforhodamine B assay; set-up: scale not given: the % may be the effect or the level left; summary of the method: as §1
[25] = tested on: M14; test: Growth inhibition of human M14 cells assessed as cell growth at 1 M after 48 hrs by sulforhodamine B assay; set-up: scale not given: the % may be the effect or the level left; summary of the method: as §1
[26] = tested on: NCI-H23; test: Growth inhibition of human NCI-H23 cells assessed as cell growth at 1 M after 48 hrs by sulforhodamine B assay; set-up: scale not given: the % may be the effect or the level left; summary of the method: as §1
[27] = tested on: HCT-116; test: Growth inhibition of human HCT116 cells assessed as cell growth at 1 M after 48 hrs by sulforhodamine B assay; set-up: scale not given: the % may be the effect or the level left; summary of the method: as §1
[28] = tested on: Staphylococcus aureus; test: Antimicrobial activity against Staphylococcus aureus at 1 to 5 ug/ml by agar well diffusion method; summary of the method: as §3
[29] = tested on: IGROV-1; test: Growth inhibition of human IGROV1 cells assessed as cell growth at 1 M after 48 hrs by sulforhodamine B assay; set-up: scale not given: the % may be the effect or the level left; summary of the method: as §1
[30] = tested on: SW-620; test: Growth inhibition of human SW620 cells assessed as cell growth at 1 M after 48 hrs by sulforhodamine B assay; set-up: scale not given: the % may be the effect or the level left; summary of the method: as §2
[31] = tested on: EKVX; test: Growth inhibition of human EKVX cells assessed as cell growth at 1 M after 48 hrs by sulforhodamine B assay; set-up: scale not given: the % may be the effect or the level left; summary of the method: as §1
[32] = tested on: LOX IMVI; test: Growth inhibition of human LOXIMVI cells assessed as cell growth at 1 M after 48 hrs by sulforhodamine B assay; set-up: scale not given: the % may be the effect or the level left; summary of the method: as §1
[33] = tested on: Syncephalastrum racemosum; test: Antimicrobial activity against Syncephalastrum racemosum at 1 to 5 ug/ml by agar well diffusion method; summary of the method: as §3
[34] = tested on: Rattus norvegicus; test: Effect on circulating testosterone and dihydrotestosterone level in sc dosed Sprague-Dawley rat by radioimmunoassay relative to anastrozole
Summary of the method: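 Serum testosterone and DHT were measured by RIA in ether extracts of serum (0.5 mL serum, 2 mL diethyl ether, 60 s shaking), without chromatography, in rats dosed at several levels. Relative potency is the ED50 of anastrozole divided by the ED50 of the test agent, where ED50 is the dose giving 50% of the pharmacological response.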

[35] = tested on: 786-0; test: Growth inhibition of human 786-0 cells assessed as cell growth at 1 M after 48 hrs by sulforhodamine B assay; set-up: scale not given: the % may be the effect or the level left; summary of the method: as §1

CC(=O)c1ccc(N/N=C(\C(=O)c2ccc(Cl)cc2)c2nc(C)cc(=O)[nH]2)cc1
Activity [1]: 116.72%
Activity [2]: 97.73%
Activity [3]: 90.5%
Activity [4]: 97.59%
Activity [5]: 120.15%
Activity [6]: 95.38%
Activity [7]: 91.69%
diameter of the inhibition zone (DIZ) [8]: 0 cm
Activity [9]: 75.56%
Activity [10]: 90.63%
Activity [11]: 84.16%
Activity [12]: 101.59%
Activity [13]: 95.47%
Activity [14]: 96.72%
Activity [15]: 115.14%
diameter of the inhibition zone (DIZ) [16]: 0 cm
Activity [17]: 104.16%
Activity [18]: 95.8%
Activity [19]: 88.4%
diameter of the inhibition zone (DIZ) [20]: 0 cm
Activity [21]: 99.42%
Activity [22]: 95.91%
Activity [23]: 90.87%
Activity [24]: 99.2%
Activity [25]: 88.06%
Activity [26]: 86.1%
Activity [27]: 90.39%
diameter of the inhibition zone (DIZ) [28]: 0 cm
Activity [29]: 94.2%
Activity [30]: 98.45%
Activity [31]: 105.04%
Activity [32]: 90.57%
diameter of the inhibition zone (DIZ) [33]: 0 cm
Ratio ED50 [34]: 1.562
Activity [35]: 103.17%

Cc1ccc(N/N=C(\C(=O)c2ccc(Cl)cc2)c2nc(C)cc(=O)[nH]2)cc1
Activity [1]: 94.24%
Activity [2]: 90.99%
Activity [3]: 95.01%
Activity [4]: 107.77%
Activity [5]: 136.08%
Activity [6]: 90.05%
Activity [7]: 121.85%
diameter of the inhibition zone (DIZ) [8]: 0 cm
Activity [9]: 88.32%
Activity [10]: 99.08%
Activity [11]: 98.62%
Activity [12]: 110.66%
Activity [13]: 102.09%
Activity [14]: 110.86%
Activity [15]: 108.59%
diameter of the inhibition zone (DIZ) [16]: 0 cm
Activity [17]: 95.76%
Activity [18]: 123.17%
Activity [19]: 82.48%
diameter of the inhibition zone (DIZ) [20]: 0 cm
Activity [21]: 117.79%
Activity [22]: 103.64%
Activity [23]: 85.29%
Activity [24]: 116.35%
Activity [25]: 82.73%
Activity [26]: 111.33%
Activity [27]: 86.94%
diameter of the inhibition zone (DIZ) [28]: 0 cm
Activity [29]: 7.59%
Activity [30]: 93.7%
Activity [31]: 91.46%
Activity [32]: 92.62%
diameter of the inhibition zone (DIZ) [33]: 0 cm
Ratio ED50 [34]: 6.301
Activity [35]: 82.91%

Cc1cc(=O)[nH]c(/C(=N/Nc2ccccc2)C(=O)c2ccc(Cl)cc2)n1
Activity [1]: 104.07%
Activity [2]: 88.71%
Activity [3]: 92.58%
Activity [4]: 83.96%
Activity [5]: 65.49%
Activity [6]: 75.72%
Activity [7]: 117.08%
diameter of the inhibition zone (DIZ) [8]: 0 cm
Activity [9]: 77.02%
Activity [10]: 110.63%
Activity [11]: 39.84%
Activity [12]: 105.27%
Activity [13]: 104.88%
Activity [14]: 112.06%
Activity [15]: 50.74%
diameter of the inhibition zone (DIZ) [16]: 0 cm
Activity [17]: 97.53%
Activity [18]: 107.78%
Activity [19]: 92.44%
diameter of the inhibition zone (DIZ) [20]: 0 cm
Activity [21]: 97.44%
Activity [22]: 95.47%
Activity [23]: 92.33%
Activity [24]: 110.81%
Activity [25]: 97.08%
Activity [26]: 105.18%
Activity [27]: 86.88%
diameter of the inhibition zone (DIZ) [28]: 0 cm
Activity [29]: 17.65%
Activity [30]: 94.56%
Activity [31]: 103.39%
Activity [32]: 98.95%
diameter of the inhibition zone (DIZ) [33]: 0 cm
Ratio ED50 [34]: 5.166
Activity [35]: 82.24%

Source: ChEMBL document CHEMBL1629486, “Antimicrobial, antitumor and 5α-reductase inhibitor activities of some hydrazonoyl substituted pyrimidinones” (Eur J Med Chem, 2010)
